High-throughput results as filed in PubChem.
GRIN3A LBD mod: NR3A (human) ligand-binding domain modulation. Tm shift relative to glycine control, % at 25 µM. 2.5% of 340,000 active. NR3A LBD differential scanning fluorimetry, Tm shift; 0% = protein alone, 100% = glycine-bound protein;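 active = melting temperature shift of at least 10% of the positive control shift, at one fixed dose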
iPSC survival up: enhancers of human iPSC single-cell survival. hiPSC single-cell survival, ATPlite luminescence; 100% = ROCK inhibitor wells, 0% = DMSO. survival enhancement, % at 20 µM. 0.044% of 360,000 active; in the data active = survival enhancement above about 18%;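 also: cells exposed to compounds for 16 hours before the ATP read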
Arr AP2 block: human beta-arrestin and AP2 interaction inhibition. FITC-arrestin peptide / GST-AP2 beads, flow cytometry; AP2 beta2 appendage carries R879A mutation. inhibition, % at 10 µM. 0.31% of 340,000 active. AID 504490;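 active = inhibition above a set limit, near 3 SD of compounds lacking own fluorescence, cut at about 54% in these data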;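 also: plate controls were DMSO wells for no effect and 5 µM unlabelled arrestin peptide for full effect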
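Material – AP2 appendage R879A on GSH beads · Buffer or medium – PBS with 0.05% Tween 20 and 0.1% BSA · Probe or stimulus – fluorescein-tagged arrestin peptide at 50 nM final · Incubation – compound with beads 12 min RT, then probe 1 h RT · Detection – high-throughput flow cytometry of beads, ex 488, em 535 nm · Evaluation – percent response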
FAS TE block: FAS thioesterase (human) inhibition; P49327; 0.67% of 360,000 active; AID 602261; inhibition, % at 15 µM; recombinant FAS-TE, OMFH fluorogenic substrate, fluorescence endpoint;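 active = compounds whose normalised, plate-corrected inhibition of enzyme fluorescence in the single-dose primary screen is 50% or more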;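 also: 0% = DMSO with enzyme and 100% = substrate without enzyme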
Target sequence (P49327 whole entry, looked up): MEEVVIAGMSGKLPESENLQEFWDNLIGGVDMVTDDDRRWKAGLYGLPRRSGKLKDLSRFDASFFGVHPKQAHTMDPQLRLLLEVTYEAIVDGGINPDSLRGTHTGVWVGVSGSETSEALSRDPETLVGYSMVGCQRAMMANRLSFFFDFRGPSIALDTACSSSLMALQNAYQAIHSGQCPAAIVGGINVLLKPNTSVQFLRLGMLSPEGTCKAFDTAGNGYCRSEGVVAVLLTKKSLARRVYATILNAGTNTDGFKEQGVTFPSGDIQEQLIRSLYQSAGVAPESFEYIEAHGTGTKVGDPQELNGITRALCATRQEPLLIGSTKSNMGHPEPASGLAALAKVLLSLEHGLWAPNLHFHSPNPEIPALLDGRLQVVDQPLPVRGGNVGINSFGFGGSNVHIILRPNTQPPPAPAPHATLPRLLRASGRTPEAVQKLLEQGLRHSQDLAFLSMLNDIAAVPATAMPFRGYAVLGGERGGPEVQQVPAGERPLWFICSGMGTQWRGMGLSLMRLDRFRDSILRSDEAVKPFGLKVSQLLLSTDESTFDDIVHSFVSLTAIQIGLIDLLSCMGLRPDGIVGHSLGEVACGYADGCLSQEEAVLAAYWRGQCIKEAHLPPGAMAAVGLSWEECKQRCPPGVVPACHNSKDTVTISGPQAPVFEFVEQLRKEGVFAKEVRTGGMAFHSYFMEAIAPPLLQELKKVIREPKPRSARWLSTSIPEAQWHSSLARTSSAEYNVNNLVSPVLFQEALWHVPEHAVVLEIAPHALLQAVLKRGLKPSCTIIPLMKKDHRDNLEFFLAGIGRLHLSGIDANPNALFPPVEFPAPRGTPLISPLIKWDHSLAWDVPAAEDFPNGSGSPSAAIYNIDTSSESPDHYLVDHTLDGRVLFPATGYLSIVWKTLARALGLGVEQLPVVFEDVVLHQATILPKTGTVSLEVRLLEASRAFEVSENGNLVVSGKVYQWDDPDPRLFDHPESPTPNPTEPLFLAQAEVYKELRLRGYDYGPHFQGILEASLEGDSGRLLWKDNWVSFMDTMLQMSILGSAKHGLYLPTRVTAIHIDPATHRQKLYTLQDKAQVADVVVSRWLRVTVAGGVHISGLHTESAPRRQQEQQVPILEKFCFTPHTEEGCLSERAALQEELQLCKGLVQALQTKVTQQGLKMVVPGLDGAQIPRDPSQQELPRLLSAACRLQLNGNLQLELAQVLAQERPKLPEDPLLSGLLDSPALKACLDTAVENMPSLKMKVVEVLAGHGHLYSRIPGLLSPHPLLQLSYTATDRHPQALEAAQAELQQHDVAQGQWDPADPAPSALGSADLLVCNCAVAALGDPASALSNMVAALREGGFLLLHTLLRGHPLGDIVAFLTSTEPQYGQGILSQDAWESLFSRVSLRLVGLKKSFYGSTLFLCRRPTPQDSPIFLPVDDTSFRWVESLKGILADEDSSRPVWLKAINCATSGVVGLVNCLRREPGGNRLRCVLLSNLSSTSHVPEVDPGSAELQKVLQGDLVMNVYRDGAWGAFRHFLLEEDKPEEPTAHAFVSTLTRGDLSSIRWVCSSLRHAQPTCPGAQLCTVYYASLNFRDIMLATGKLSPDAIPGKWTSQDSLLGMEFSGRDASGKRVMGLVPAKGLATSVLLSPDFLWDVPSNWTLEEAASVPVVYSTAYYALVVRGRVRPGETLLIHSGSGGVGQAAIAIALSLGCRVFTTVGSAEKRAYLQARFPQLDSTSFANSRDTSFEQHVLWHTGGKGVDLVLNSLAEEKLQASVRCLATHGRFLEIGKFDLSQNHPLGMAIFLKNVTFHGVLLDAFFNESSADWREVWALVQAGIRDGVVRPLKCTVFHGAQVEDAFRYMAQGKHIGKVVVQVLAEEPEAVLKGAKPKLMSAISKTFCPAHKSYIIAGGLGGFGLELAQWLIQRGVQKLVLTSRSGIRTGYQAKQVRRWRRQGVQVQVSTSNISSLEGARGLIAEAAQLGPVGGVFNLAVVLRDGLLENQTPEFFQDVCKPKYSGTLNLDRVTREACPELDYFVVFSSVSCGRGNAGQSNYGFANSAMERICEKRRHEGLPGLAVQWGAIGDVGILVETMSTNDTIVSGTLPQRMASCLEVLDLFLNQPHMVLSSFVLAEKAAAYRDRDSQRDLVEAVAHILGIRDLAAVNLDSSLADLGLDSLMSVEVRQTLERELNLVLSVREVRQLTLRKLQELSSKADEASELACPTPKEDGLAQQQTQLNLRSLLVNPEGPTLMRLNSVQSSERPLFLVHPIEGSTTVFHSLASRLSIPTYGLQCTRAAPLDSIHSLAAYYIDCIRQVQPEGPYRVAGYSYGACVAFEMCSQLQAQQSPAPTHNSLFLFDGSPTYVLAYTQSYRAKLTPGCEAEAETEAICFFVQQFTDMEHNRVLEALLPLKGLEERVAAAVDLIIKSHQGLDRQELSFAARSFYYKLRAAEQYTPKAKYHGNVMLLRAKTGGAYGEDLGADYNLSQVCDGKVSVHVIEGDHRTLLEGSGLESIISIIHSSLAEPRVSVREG
SENP1 FRET inh: blocks the human SENP1 SUMO protease catalytic domain. recombinant SENP1 catalytic domain, CyPet-SUMO1-YPet FRET cleavage. inhibition, % at 10 µM. 0.21% of 360,000 active;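 active = inhibition at least 30% at 10 µM, raw YFP signal under a set limit, fluorescence ratio 0.5 to 1.5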;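 also: 0% = enzyme with DMSO and 100% = no enzyme wells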
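Controls: no-enzyme wells low, DMSO-plus-enzyme wells high control. Test system: human recombinant His6-tagged SENP1 catalytic domain enzyme. Reagent: SFCypet-SUMO1-SFYpet FRET protein substrate, 25 nM final. Doses: one dose per compound, 10 µM, 0.5% DMSO. Detection: FRET, CFP and YFP emission. Timing: 50 min reaction at room temperature.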
H9c2 protect: protects H9c2 cardiomyocytes from peroxide injury | H2O2 injury protection, ATPLite, 2 h | protection from H2O2 cell death, % at 20 µM | 0.63% of 360,000 active | AID 588492;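 active = compounds giving at least 50% protection of heart cells from peroxide-induced death in the single-dose screen, raw or plate-pattern-corrected value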;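 also: 0% = DMSO wells with peroxide and 100% = DMSO wells without peroxide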
Active calls of the source: *; . = not tested or not shown. In the library only some 4% were active in any assay of this set; here they are far more common.

SMILES	GRIN3A LBD mod	iPSC survival up	Arr AP2 block	FAS TE block	SENP1 FRET inh	H9c2 protect
CNC(=O)c1cccc(NC(=O)c2cc(-c3ccccc3)nc3c2cnn3C(C)C)c1	8.0	-2.4	5.3	20.5	0.4	58.9*
O=C(c1cc(-c2ccccc2)nc2ccccc12)N1N=C(C(F)F)CC1(O)C(F)F (stereo not drawn)	4.3	0.0	8.3	11.1	0.4	-12.7
CC1(C)OC(=O)C2=C(C[C@@H](C3CCCCC3)O[C@@H]2c2ccc(F)cc2)O1	.	1.3	.	16.3	1.8	.
C[C@H](NC(=O)c1nc[nH]c1C(=O)N[C@@H](CCCCN)C(=O)OC(C)(C)C)C(=O)OC(C)(C)C	-1.1	6.5	-2.4	-7.8	-1.7	-0.6
Cc1c(CN(C)C(=O)C2CCC(=O)N(Cc3ccccc3F)C2)[nH]c2ccccc12 (stereo not drawn)	.	1.3	.	-0.7	-0.2	-0.3
COc1cc(OC)cc(C(=O)NNC(=O)c2ccc3ccccc3n2)c1	-1.3	0.3	5.1	-0.7	-0.8	44.1
CCOC(=O)c1cccc(N2C(=O)Nc3ccccc3N2O)c1	18.0*	-1.7	2.3	-10.0	2.8	5.6
Cc1cccc(NC(=S)/N=C(\N)Nc2nc(C)c3ccc(C)cc3n2)c1	-28.2	2.5	-10.4	24.7	-1.5	-4.1
COCCn1c(C)cc(C(=O)CSc2nc3ccccc3c(=O)n2Cc2ccco2)c1C	11.5*	-0.5	-2.0	24.9	1.3	11.6
CCc1ccc(NC(=O)CSc2n[nH]c(C)c2[N+](=O)[O-])cc1	-5.2	-1.4	5.1	10.7	-2.8	-12.8
Cc1ccc(C(C(=O)NC2CCCC2)N(C(=O)Cc2cccs2)c2ccc3c(c2)OCCO3)cc1 (stereo not drawn)	-1.0	2.7	5.2	60.9*	1.3	9.5
Cc1occc1C(=O)N/N=C/c1c[nH]c2ccccc12	12.7*	-0.2	7.3	-4.0	-1.3	-0.2
Cc1ccc(Cn2c(C(C)Nc3nc(-c4ccc(Cl)c([N+](=O)[O-])c4)cs3)nc3cc(C(F)(F)F)ccc32)cc1 (stereo not drawn)	14.3*	-0.7	5.3	45.6	2.5	-16.6
Cc1c(O)c(CN2CCCCC2)cc2c3c(c(=O)oc12)CCC3	-0.6	-0.4	12.3	-6.3	-35.6	5.8
CCc1cc(-c2[nH]ncc2-c2ccc3c(c2)OCO3)c(O)cc1O	23.9*	0.3	3.7	-157.4	1.0	-14.4
O=C(c1ccncc1)N1CCc2ccccc2C1	0.1	-0.3	25.7	-5.3	-0.4	14.4
CCOc1ccc(NC(c2ccccc2)P(=O)(OC)OC)cc1 (stereo not drawn)	2.1	-0.2	2.9	-5.1	-0.4	12.2
Cc1ccc2nc(-c3ccc(SCC(=O)N4CCc5ccccc54)nc3)[nH]c2c1	22.7*	-1.0	-6.3	10.7	4.1	-5.0
O=C(N/N=C/c1c[nH]c2ccccc12)c1ccn[nH]1	10.8*	-1.1	-1.8	-6.1	-0.7	-12.0
COc1ccc(NS(=O)(=O)c2cc(Br)cc3c2N(C(C)=O)CC3)cc1	35.2*	0.4	10.3	12.7	1.2	-2.8
CCCc1cc(C(=O)N/N=C/c2ccc(CC)s2)c2ccccc2n1	-20.2	-3.7	21.6	0.2	-1.4	-9.5
COC(=O)c1cc(NC(=O)/C=C/c2ccc3c(c2)OCO3)cc(C(=O)OC)c1	-6.5	0.0	-9.8	3.7	-5.1	4.1
CCOC(=O)[C@]12CCC=C1N(Cc1cccc3ccccc13)C(=O)[C@H](CC(=O)NCCCN1CCCC1=O)C2	.	0.1	.	-6.6	1.0	.
COC(=O)c1cccc(NC(=O)/C=C/c2ccc3c(c2)OCO3)c1	16.1*	-3.4	12.5	12.3	1.9	-9.3
O=C(Nc1ccc2[nH]ccc2c1)c1ccccc1	-5.0	-0.7	-3.9	-7.2	1.6	-15.3
SMILES	GRIN3A LBD mod	iPSC survival up	Arr AP2 block	FAS TE block	SENP1 FRET inh	H9c2 protect
CCOc1cc(NC(=O)C2CC2)c(OCC)cc1NC(=O)c1cc(OC)c(OC)c(OC)c1	-3.5	0.0	-6.1	-9.3	-86.2	14.1
CCN(CC)CCN1C(=O)c2ccccc2NC1c1ccc(C)cc1 (stereo not drawn)	14.2*	-1.2	0.4	-6.4	-12.3	0.2
C[C@@H](NC(=O)[C@@H]1CCCN1C(=O)[C@@H]1CCCN1)c1ccccc1	.	0.4	.	-11.0	2.3	.
OC[C@@H]1CN(Cc2ccccc2)C[C@H](n2cnc3c(N4CCOCC4)ncnc32)O1	.	0.0	.	-4.4	-0.7	-0.1
CCOC(=O)[C@]12CCCC=C1N(CCC1=CCCCC1)C(=O)[C@H](CC(=O)NCc1cccc3ccccc13)C2	.	.	.	.	-1.8	.
COc1ccc(Br)c2oc(SC)cc(=O)c12	10.1*	-0.7	13.9	-11.7	-1.2	14.4
